In ChEMBL document CHEMBL1157180 (Bioorg Med Chem, 2008) one finds Activity, IC50 and Ki data, which are given here for 8 molecules.

Calls of active or inactive are those of the source. No cut-off for these calls is given here.

Series [1] deals with Rattus norvegicus. Kind of series: Acute toxicity in orally dosed Wistar rat after 1 week. The settings on record: in vivo, po, 168 h. The series is classed as organism-based. In short, it runs like this:
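Rats, 8 per group, fasted 16 h, then given the compounds orally at various doses. Animals observed for 1 week after dosing, with deaths recorded daily.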

The species named for series [2] is Rattus norvegicus. Kind of series: Antiamnesic activity in Wistar rat assessed as reversal of scopolamine-induced memory loss by passive avoidance test. The series is classed as functional, organism-based.
In series [3] the target is T1, Muscarinic acetylcholine receptor M1 (Rattus norvegicus, UniProt P08482).
T1 sequence (P08482 whole entry): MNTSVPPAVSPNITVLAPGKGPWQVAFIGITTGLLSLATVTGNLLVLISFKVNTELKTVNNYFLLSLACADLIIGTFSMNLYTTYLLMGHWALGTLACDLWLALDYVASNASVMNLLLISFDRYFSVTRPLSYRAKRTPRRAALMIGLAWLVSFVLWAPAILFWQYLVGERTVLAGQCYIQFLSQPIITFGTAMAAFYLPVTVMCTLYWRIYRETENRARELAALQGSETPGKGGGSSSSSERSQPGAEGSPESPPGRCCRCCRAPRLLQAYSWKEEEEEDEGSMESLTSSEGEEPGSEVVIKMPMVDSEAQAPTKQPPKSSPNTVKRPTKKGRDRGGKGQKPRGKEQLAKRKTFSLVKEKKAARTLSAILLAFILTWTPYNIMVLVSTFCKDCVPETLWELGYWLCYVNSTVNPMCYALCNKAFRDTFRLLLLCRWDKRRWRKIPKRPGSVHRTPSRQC
Kind of series: Displacement of [3H]Quinuclidinyl benzilate from muscarinic M1 receptor in Wistar rat cortex synaptosomal membrane. In general terms: Loss of bound radioactivity is the signal in a displacement assay; it reports binding, not function.

The species named for series [4] is Rattus norvegicus. Kind of series: Reversal of scopolamine-induced spartial working memory loss in Wistar rat assessed by Y maze task. The series is classed as functional. Further details: concentration or dose not given beside the values. In short, it runs like this: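 Male Wistar rats (200–250 g, n = 8) receive test agent with scopolamine and explore the Y-maze 30 min later. Arm entries, including returns, are recorded visually. An alternation is successive entries into all three arms on overlapping triplets. % alternation = actual alternations/(total entries − 2) × 100, compared against the scopolamine-only group.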

Series [5] is filed under the species Rattus norvegicus. The series is described as follows: Reversal of scopolamine-induced memory and learning impairment in Wistar rat assessed as transfer latency for 90 seconds by plus maze test. In kind it is functional, organism-based. In short, it runs like this:
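Elevated plus maze in male Wistar rats, 30 min after treatment, given scopolamine alone or test agent plus scopolamine; controls got 0.9% saline. Each rat is placed at the end of an open arm facing away from the centre. Transfer latency (TL) is the time to enter an enclosed arm. Day 1 has 90 s exploration (TL1, learning) and day 2 is a retest of the same rats (TL2, memory).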

With `CN1CCC=C(C2CN(S(=O)(=O)c3cc(Cl)ccc3Cl)CCO2)C1` (stereo unspecified), the Activity entry in the series on Rattus norvegicus [1] is “Non-toxic”. Also, the outcome in the series filed under Rattus norvegicus [2] was Active. In series [3], the IC50 amounted to 115 µM and affinity was put at a Ki of 35 µM. Also, the Activity in the series filed under Rattus norvegicus [4] is reported as 59%.
In the case of `CN1CCC=C(C2CN(S(=O)(=O)c3cccc([N+](=O)[O-])c3)CCO2)C1` (stereo unspecified), in the series on Rattus norvegicus [1], the Activity result is given as “Non-toxic”. Besides, the result in the series filed under Rattus norvegicus [2] was Active. In series [3], this molecule came in with an IC50 of 201 µM and an inhibitory constant (Ki) of 62 µM.
Turning to `CN1CCC=C(C2CN(S(=O)(=O)c3ccc(C(C)(C)C)cc3)CCO2)C1` (stereo unspecified), the values for the Activity result with Rattus norvegicus [1] and in the series listed under Rattus norvegicus [4] were “Non-toxic” and 61%, respectively. In addition, the outcome in the series listed under Rattus norvegicus [2] and in the series filed under Rattus norvegicus [5] was Active. The same molecule yielded an IC50 in series [3] of 19 µM. The same molecule returned an inhibition constant (Ki) in series [3] of 4 µM.
On to `Cc1ccc(S(=O)(=O)N2CCOC(C3=CCCN(C)C3)C2)cc1` (stereo unspecified), for which the Activity entry in the series with Rattus norvegicus [1] is “Non-toxic”; in the series filed under Rattus norvegicus [4], 62%. In addition, the outcome in the series listed under Rattus norvegicus [2] and in the series listed under Rattus norvegicus [5] was Active. Moreover, the IC50 in series [3] stood at 61 µM. Further, the Ki in series [3] stood at 14 µM.
Consider `CN1CCC=C(C2CN(S(=O)(=O)c3ccccc3)CCO2)C1` (stereo unspecified), for which the Activity result with Rattus norvegicus [1] is given as “Non-toxic”; in the series listed under Rattus norvegicus [4] it was 60%. In addition, the result in the series filed under Rattus norvegicus [2] and in the series listed under Rattus norvegicus [5] was Active. For the same molecule, the IC50 in series [3] was 90 µM. The molecule also yielded a Ki in series [3] of 27 µM.
`CN1CCC=C(C2CN(S(=O)(=O)c3ccc(Cl)cc3)CCO2)C1` (stereo unspecified): the Activity result was “Non-toxic” in the series with Rattus norvegicus [1] and 64% in the series filed under Rattus norvegicus [4]. The result in the series filed under Rattus norvegicus [2] and in the series filed under Rattus norvegicus [5] was Active. The IC50 in series [3] turned out to be 0.92 µM. The molecule further came in with a Ki in series [3] of 0.26 µM.
As to `CN1CCC=C(C2CN(S(=O)(=O)c3ccc([N+](=O)[O-])cc3)CCO2)C1` (stereo unspecified), in the series on Rattus norvegicus [1], the Activity result is listed as “Non-toxic”. In the series filed under Rattus norvegicus [2], the result was Active. In series [3], this molecule yielded a 50% inhibitory concentration (IC50) of 208 µM and a Ki of 64 µM.
For `CN1CCC=C(C2CN(S(=O)(=O)c3ccccc3[N+](=O)[O-])CCO2)C1` (stereo unspecified) the same measures were “Non-toxic”, “Active”, 314 µM and 96 µM.

As a reminder, the IC50 is the concentration that gives 50% inhibition. In general, Ki refers to a dissociation constant, usually derived from enzyme kinetics or from competition with a known ligand.
